SIAE inh – human SIAE inhibitors, primary screen, biochemical, fluorescence polarization, FP-Rh probe, 1536-well HTS. SIAE FP-Rh probe binding. inhibition, % at 9.66 µM. 0.69% of 370,000 active;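 active = inhibition above a cutoff: mean of compounds within the control limits plus 3 SD of those, cut at about 17% in these data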;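 also: 0% = plate median of compound wells and 100% = probe without SIAE protein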
Target sequence (Q9HAT2 whole entry, looked up): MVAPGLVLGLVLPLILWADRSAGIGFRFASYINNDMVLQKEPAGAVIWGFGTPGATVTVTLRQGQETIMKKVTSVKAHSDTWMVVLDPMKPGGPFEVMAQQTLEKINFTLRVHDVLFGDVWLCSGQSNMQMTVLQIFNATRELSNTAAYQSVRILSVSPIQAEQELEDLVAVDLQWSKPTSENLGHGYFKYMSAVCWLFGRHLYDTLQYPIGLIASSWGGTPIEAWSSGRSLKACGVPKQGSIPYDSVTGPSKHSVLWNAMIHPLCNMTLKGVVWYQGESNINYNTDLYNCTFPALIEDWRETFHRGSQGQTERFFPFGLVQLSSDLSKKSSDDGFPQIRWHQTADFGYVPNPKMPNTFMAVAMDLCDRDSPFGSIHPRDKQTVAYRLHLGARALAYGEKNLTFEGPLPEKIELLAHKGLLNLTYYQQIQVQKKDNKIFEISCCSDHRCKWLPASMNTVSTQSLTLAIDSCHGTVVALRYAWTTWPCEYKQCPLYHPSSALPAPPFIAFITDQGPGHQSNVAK
TCR CD3 inh – inhibitors of human TCR-CD3 interaction, primary screen, biochemical, fluorescence, TAMRA-labeled TCR probe; T-cell receptor (TCR); inhibition, % at 9.4 µM; 0.37% of 360,000 active; AID 651800, 2012; in the data active = inhibition above about 19%;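 also: recombinant mutant TCR 2C K166C tagged with TAMRA read by polarization; 0% = receptor in buffer alone and 100% = receptor with positive control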
rCAG RNA binder – binders of r(CAG) RNA repeats, primary screen, biochemical, fluorescence. r(CAG) RNA repeat, TO-PRO-1 dye displacement fluorescence. inhibition, % at 3 µM. 1.3% of 370,000 active;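 active = inhibition above the plate cutoff, the mean of all test compounds on that plate plus 3 SD, cut at about 35% in these data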;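 also: 0% = DMSO alone and 100% = 100 µM mitoxantrone as full dye displacement; higher means more dye released from RNA so lower well fluorescence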
HTRA1 inhibitor – HTRA1 serine protease inhibitors, primary screen, biochemical, fluorescence polarization, HTS | 0.5% of 340,000 active | Q92743 | inhibition, % at 5.96 µM | recombinant HTRA1, FP-rhodamine activity-based probe; in the data active = inhibition above about 36%;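 also: 0% = enzyme with DMSO and 100% = wells lacking enzyme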
PRMT1 inh – PRMT1 methyltransferase inhibitors, primary screen, biochemical, fluorescence polarization | Protein arginine N-methyltransferase 1 (Homo sapiens), Q99873 | recombinant PRMT1, activity-based probe fluorescence polarization | inhibition, % at 2.79 µM | 1.3% of 370,000 active;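 active = inhibition above about 21% made by adding two undisclosed values, limit read from the data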
ABHD4 inh – ABHD4 inhibitors, primary screen, biochemical, fluorescence polarization, mouse; (Lyso)-N-acylphosphatidylethanolamine lipase (Mus musculus), Q8VD66; purified mABHD4, FP-Rh probe fluorescence polarization; inhibition, % at 8.92 µM; 0.54% of 370,000 active;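 active = inhibition exceeding the mean over every tested compound plus 3 SD, cut at about 30% in these data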;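 also: 0% = plate median of compound wells and 100% = S159A mutant with DMSO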
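system = mouse ABHD4 enzyme, wild type | medium = HEPES pH 7.0, NaCl, Pluronic buffer | also added = FP-Rh probe | incubation = Enzyme–compound pre-incubation 45 min, then probe 60 min, both 25 °C | technique = fluorescence polarization, excitation 525 nm, emission 598 nm, BODIPY TMR filters | controls = S159A mutant high control, sample median low control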
HTRA1 conf – HTRA1 protease inhibitors, retest, confirmation, biochemical, fluorescence polarization; shares compounds with HTRA1 inhibitor; recombinant HTRA1, FP-rhodamine activity-based probe; inhibition, % at 5.96 µM; 66% of 1,600 active; AID 540248, 2011;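 active = mean inhibition over three repeats above a set limit taken from the earlier primary screen, cut at about 37% in these data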;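 also: 0% = HTRA1 with DMSO and 100% = wells lacking HTRA1; inhibitors block probe binding so polarization drops and inhibition rises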
rCAG bind conf – small molecules binding CAG repeat RNA – biochemical, fluorescence, confirmation | shares compounds with rCAG RNA binder | r(CAG) RNA repeat, TO-PRO-1 dye displacement fluorescence | inhibition, % at 3 µM | 70% of 4,300 active | AID 652065, 2013;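 active = inhibition above a per-plate cutoff, the mean inhibition of sample wells plus 3 SD, cut at about 35% in these data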;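 also: loss of TO-PRO-1 fluorescence as compound displaces dye from 1x1 AA loop RNA; 0% = DMSO only wells and 100% = 100 µM mitoxantrone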
DNA CAG counter – displacement of TO-PRO-1 from CAG DNA duplex, counter-screen for rCAG RNA repeat binder project, biochemical, fluorescence, TO-PRO-1 dye, d(CAG) DNA oligo; d(CAG) DNA oligo TO-PRO-1 dye displacement; inhibition, % at 3 µM; 94% of 4,300 active; shares compounds with rCAG RNA binder; AID 652068, 2013;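 active = inhibition above its plate's cutoff, the mean test-well inhibition plus 3 SD, cut at about 4.8% in these data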;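 also: 0% = DNA dye mix with DMSO and 100% = 100 µM mitoxantrone; hits displace the dye from DNA and so lower well fluorescence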
mABHD4 conf – ABHD4 inhibitors, retest, confirmation, biochemical, fluorescence polarization, mouse | shares compounds with ABHD4 inh | purified mABHD4, FP-Rh probe fluorescence polarization | inhibition, % at 8.92 µM | 55% of 1,800 active | AID 720658, 2013;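 active = mean inhibition across replicates above the hit cutoff set in the primary screen, cut at about 30% in these data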;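 also: 0% = wild-type ABHD4 with DMSO and 100% = catalytically dead S159A mutant with DMSO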
The depositor's hits bear a star; ! = not active in a repeat. Compounds with a hit are over-represented: about 3.5% of the library has one in this group of screens.

C/C(=N\Nc1nc(C)cc(C)n1)c1ccc(N2CCOCC2)cc1 was read as SIAE inh 5.2, TCR CD3 inh 2.0, rCAG RNA binder -1.4, HTRA1 inhibitor 2.7, PRMT1 inh -0.8 and ABHD4 inh -5.7.
`CC(C)[C@H](NC(=O)[C@@H]1CCCN1)C(=O)N1CCC2CCN(S(=O)(=O)c3ccccc3)CC21` (stereo partly drawn) gave SIAE inh 0.4, rCAG RNA binder 1.9, PRMT1 inh 2.4 and ABHD4 inh 4.0.
Screening NC(=NCCCCCCN=C(N)/N=C(\N)Nc1ccc(Cl)cc1)/N=C(\N)Nc1ccc(Cl)cc1 returned SIAE inh -7.7, TCR CD3 inh 3.1, rCAG RNA binder 21.7, HTRA1 inhibitor 42.4*!, PRMT1 inh -8.1, ABHD4 inh 45.8*!, HTRA1 conf 45.3* and mABHD4 conf 39.7*.
O=C(O)c1ccccc1C(=O)Nc1cccc([N+](=O)[O-])c1 was read as SIAE inh -0.2, TCR CD3 inh 0.4, rCAG RNA binder 1.5, HTRA1 inhibitor -1.9, PRMT1 inh 0.9 and ABHD4 inh 5.6.
Screening Cc1ccc(-n2c(SCC(=O)N/N=C/C=C\c3ccccc3[N+](=O)[O-])nnc2-c2ccccc2)cc1 returned SIAE inh 3.2, rCAG RNA binder 9.0, PRMT1 inh -3.2 and ABHD4 inh -7.9.
For CCOc1ccc(CCNC(=O)c2cc(-c3ccccc3)c(N3CCOCC3)s2)cc1OC the results were SIAE inh -2.1, rCAG RNA binder 10.2, PRMT1 inh 3.9 and ABHD4 inh 0.7.
Screening C=CCNC(=O)CSc1cc([N+](=O)[O-])cc(S(=O)(=O)Cc2ccccc2)c1 returned SIAE inh 11.3, TCR CD3 inh 4.7, rCAG RNA binder 16.1, HTRA1 inhibitor -0.3, PRMT1 inh 7.1 and ABHD4 inh 10.3.
CCOC(=O)C1CCN(C2=C(NS(=O)(=O)c3ccc(Br)cc3)C(=O)c3ccccc3C2=O)CC1 was read as SIAE inh 19.1*, TCR CD3 inh -9.3, rCAG RNA binder 7.5, HTRA1 inhibitor 47.2*, PRMT1 inh 6.5, ABHD4 inh 44.9*, HTRA1 conf 64.8* and mABHD4 conf 63.3*.
`CC(=O)Nc1ccc(/C=C/COC(C)=O)cc1C` gave SIAE inh -4.1, PRMT1 inh -1.4 and ABHD4 inh -0.1.
Oc1ccc(/C=N/Nc2cc(N3CCCC3)nc(N3CCCC3)n2)cc1O was read as SIAE inh 21.9*, TCR CD3 inh 33.0*, rCAG RNA binder 39.6*, HTRA1 inhibitor 57.8*, PRMT1 inh 5.0, ABHD4 inh 35.4*, HTRA1 conf 140.0* and mABHD4 conf 39.7*.
Nc1nc(-c2ccccc2)c(N=Nc2ccccc2Cl)s1 was read as SIAE inh 14.5, TCR CD3 inh 10.8, rCAG RNA binder 24.7, HTRA1 inhibitor 73.1*, PRMT1 inh 0.8, ABHD4 inh 46.3*, HTRA1 conf 115.2* and mABHD4 conf 75.7*.
For COc1ccc(OC)c(S(=O)(=O)N2CCCCC2C(=O)N2CCN(c3ccc(F)cc3)CC2)c1 (stereo not drawn) the results were SIAE inh 1.8, rCAG RNA binder 6.0, PRMT1 inh 6.4 and ABHD4 inh 4.3.
`CCOc1ccc(N2C(=O)CC(Sc3nc4ccc(OCC)cc4s3)C2=O)cc1` (stereo not drawn) gave SIAE inh -6.2, TCR CD3 inh 5.3, rCAG RNA binder -0.1, HTRA1 inhibitor 1.0, PRMT1 inh 2.2 and ABHD4 inh -1.1.
`O=C(N/N=C/c1ccc(O)c(O)c1)NC12CC3CC(CC(C3)C1)C2` gave SIAE inh 11.6, TCR CD3 inh -3.8, rCAG RNA binder 7.2, HTRA1 inhibitor 67.8*, PRMT1 inh 3.7, ABHD4 inh 32.7*, HTRA1 conf 82.2* and mABHD4 conf 31.1*.
Screening Cc1onc(-c2ccccc2)c1C(=O)N/N=C/c1cccc(O)c1 returned SIAE inh 10.1, TCR CD3 inh 5.5, rCAG RNA binder 0.1, HTRA1 inhibitor 2.2, PRMT1 inh -4.2 and ABHD4 inh -3.6.
CC(C)Nc1oc(Cc2cccc3ccccc23)nc1C#N was read as SIAE inh 0.8, TCR CD3 inh -1.4, rCAG RNA binder 1.0, HTRA1 inhibitor -11.0, PRMT1 inh 3.6 and ABHD4 inh -8.6.
For CC(C)N=C(N)N=C(N)Nc1ccc(Cl)cc1 the results were SIAE inh -5.5, TCR CD3 inh 7.5, rCAG RNA binder 9.3, HTRA1 inhibitor 6.4, PRMT1 inh -5.6 and ABHD4 inh 2.5.
Screening O=C(O)[C@H]1CCCC[C@H]1C(=O)Nc1ccc(Nc2ccccc2)cc1 returned SIAE inh 6.9, TCR CD3 inh -5.5, rCAG RNA binder 9.2, HTRA1 inhibitor 67.0*, PRMT1 inh 12.4, ABHD4 inh 41.9*, HTRA1 conf 20.9 and mABHD4 conf 18.7.
Screening Cc1[nH]n2c(=O)cc(-c3ccc([N+](=O)[O-])cc3)nc2c1-c1ccccc1 returned SIAE inh 10.3, TCR CD3 inh 4.0, rCAG RNA binder 91.3*, HTRA1 inhibitor 40.2*, PRMT1 inh -1.6, ABHD4 inh 48.0*, HTRA1 conf 87.4*, rCAG bind conf 86.7*, DNA CAG counter 63.5* and mABHD4 conf 72.0*.
O=C(Nc1ccc(F)cc1)c1nc[nH]c1C(=O)Nc1ccccc1[N+](=O)[O-] was read as SIAE inh -1.1, TCR CD3 inh 5.1, rCAG RNA binder 2.9, HTRA1 inhibitor 3.4, PRMT1 inh -1.7 and ABHD4 inh 2.2.
`Cc1[nH]c(N=Nc2ccccc2)nc1N=Nc1ccccc1` gave SIAE inh 2.0, TCR CD3 inh 2.7, rCAG RNA binder 5.4, HTRA1 inhibitor 73.5*, PRMT1 inh -2.3, ABHD4 inh 45.4*, HTRA1 conf 74.5* and mABHD4 conf 62.1*.
`CN=c1scc(-c2ccccc2F)n1/N=C/c1ccc(O)c(O)c1O` gave SIAE inh 15.6, TCR CD3 inh 15.7, rCAG RNA binder 40.9*, HTRA1 inhibitor 71.5*, PRMT1 inh 20.2, ABHD4 inh 48.5*, HTRA1 conf 77.3*, rCAG bind conf 56.2*, DNA CAG counter 25.4* and mABHD4 conf 59.9*.

From PubChem
